# Data reported in ChEMBL document CHEMBL1121715, “New antiarrhythmic agents. 4. 1'-(Aminoalkyl)-1,2,3,4-tetrahydronaphthalene-1-spiro-3'-pyrrolidine-2',5'-dione derivatives” (J Med Chem, 1981).
# Values joined by “and” are separate entries in the source; they are usually repeats but may differ in a detail not shown here. Identical values can stand only once.
# What was measured:
# [1] = tested on: Canis familiaris; assay: % ectopic beats was measured in unanesthetized dog at 0.056 dose
# [2] = tested on: Canis familiaris; assay: Ventricular rate was measured in anesthetized dog at 0.042 dose; format: functional, Canis lupus familiaris, Heart; conditions: in the assay text read “unanesthetized dog” for “anesthetized dog”
# Procedure, shortened: (§1)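 Adult female dogs (6.7–14.5 kg) had two-stage ligation of the left anterior descending coronary artery the day before testing. After control ventricular rate, % ectopic beats and mean arterial pressure were recorded, the drug (HCl salt, isotonic solution) was infused iv without anesthesia at 0.1, 0.5 or 1.0 (mg/kg)/min, mostly 0.5. Infusion continued until the arrhythmia was abolished or cardiovascular/CNS toxicity appeared. Cumulative dose is given in mmol/kg; toxicity included convulsion and P-R prolongation ≥25%.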
# [3] = tested on: Mus musculus; assay: Protection against chloroform induced arrhythmias in mice after subcutaneous administration at 100 mg/kg dose.; format: functional
# Procedure, shortened: (§2)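 Groups of 10 unanesthetized mice got sc injection of drug in 0.9% saline. After 20 min observation they were placed one by one in chloroform-vapor-saturated air. When breathing stopped, the thorax was opened and the heart inspected by eye; coordinated ventricular contractions counted as protected.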
# [4] = tested on: Canis familiaris; assay: MABP value was measured in anesthetized dog at 0.038 dose; format: functional, Canis lupus familiaris; conditions: in the assay text read “unanesthetized dog” for “anesthetized dog”
# Procedure, shortened: (§3)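 Adult female dogs (6.7–14.5 kg) had the left anterior descending coronary artery ligated in two stages the day before testing. Dogs were unanesthetized. Ectopic beats (% of ventricular rate) and mean arterial pressure were read at maximal antiarrhythmic effect against the cumulative dose.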
# [5] = species on record: Mus musculus; assay: Percentage toxicity measured as loss of righting reflex.; format: organism-based; conditions: in vivo
# Procedure, shortened: (§4)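 Mice (groups of 10) were dosed sc with drug in 0.9% saline and watched for 20 min for overt toxicity (ataxia, convulsions, loss of righting reflex, death) before chloroform exposure.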
# [6] = species on record: Canis familiaris; assay: (§5) The dose at which toxicity was measured; format: organism-based, Canis lupus familiaris; conditions: dog, in vivo
# Procedure, shortened: as §1
# [7] = tested on: Canis familiaris; assay: MABP value was measured in anesthetized dog at 0.042 dose; format: functional, Canis lupus familiaris
# [8] = species on record: Canis familiaris; assay: as §5; format: organism-based, Canis lupus familiaris; design: unit: mmol/kg; conditions: dog, in vivo
# Procedure, shortened: as §1
# [9] = tested on: Canis familiaris; assay: Blood level was measured in anesthetized dog at 0.084 dose; format: functional, Canis lupus familiaris
# [10] = species on record: Mus musculus; assay: Percentage toxicity measured as ataxia.; format: organism-based; conditions: in vivo
# Procedure, shortened: as §4
# [11] = tested on: Canis familiaris; assay: % ectopic beats was measured in anesthetized dog at 0.038 dose; format: functional, Canis lupus familiaris, Heart; conditions: in the assay text read “unanesthetized” for “anesthetized”
# Procedure, shortened: as §3
# [12] = species on record: Canis familiaris; assay: Nature of toxicity was expressed; convulsion; format: organism-based, Canis lupus familiaris; conditions: dog, in vivo
# Procedure, shortened: as §1
# [13] = tested on: Canis familiaris; assay: Blood level was measured in anesthetized dog at 0.042 dose; format: functional, Canis lupus familiaris
# [14] = tested on: Canis familiaris; assay: Ventricular rate was measured in anesthetized dog at 0.042d dose; format: functional, Canis lupus familiaris, Heart; conditions: in the assay text read “unanesthetized dog” for “anesthetized dog”
# Procedure, shortened: as §1
# [15] = tested on: Canis familiaris; assay: Ventricular rate was measured in anesthetized dog at 0.084 dose; format: functional, Canis lupus familiaris, Heart; conditions: in the assay text read “unanesthetized” for “anesthetized”
# Procedure, shortened: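 Adult female dogs (6.7–14.5 kg) had ventricular arrhythmias from two-stage ligation of the left anterior descending coronary artery the day before. Ventricular rate (bpm) was read at maximal antiarrhythmic effect against cumulative dose.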
# [16] = tested on: Canis familiaris; assay: Ventricular rate was measured in anesthetized dog at 0.056 dose; format: functional, Canis lupus familiaris, Heart; conditions: in the assay text read “unanesthetized dog” for “anesthetized dog”
# Procedure, shortened: as §1
# [17] = tested on: Canis familiaris; assay: MABP value was measured in anesthetized dog at 0.056 dose; format: functional, Canis lupus familiaris; conditions: in the assay text read “unanesthetized dog” for “anesthetized dog”
# Procedure, shortened: as §1
# [18] = Percentage toxicity measured as death of mice.; format: organism-based; design: concentration or dose not given beside the values; conditions: mouse, in vivo; read-out: Death
# [19] = species on record: Mus musculus; assay: Percentage toxicity measured as convulsions.; format: organism-based; conditions: in vivo
# Procedure, shortened: as §4
# [20] = tested on: Canis familiaris; assay: % ectopic beats was measured in unanesthetized dog at 0.084 dose
# [21] = tested on: Canis familiaris; assay: Ventricular rate was measured in anesthetized dog at 0.038 dose; format: functional, Canis lupus familiaris, Heart; conditions: in the assay text read “unanesthetized dog” for “anesthetized dog”
# Procedure, shortened: as §1
# [22] = species on record: Canis familiaris; assay: MABP value was measured in […] at 0.084 dose; format: functional, Canis lupus familiaris
# Procedure, shortened: as §1
# [23] = species on record: Canis familiaris; assay: (§6) Toxicity of blood level was measured; format: organism-based, Canis lupus familiaris; conditions: dog, in vivo
# Procedure, shortened: (§7)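 In coronary-ligated conscious dogs under iv infusion, blood was sampled at toxicity. Drug was extracted with methylene chloride at pH 10.3 (ammonium citrate/ammonia) with another analogue as internal standard, then derivatized with heptafluorobutyrylimidazole. Assay was GC-FID on 3% JXR, quantified from drug/internal standard peak-height ratio against standard curves; results in μmol/mL.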
# [24] = Maximal concentration in dogs after intravenous administration; conditions: dog, in vivo
# [25] = tested on: Canis familiaris; assay: as above; conditions: dog, in vivo
# [26] = tested on: Canis familiaris; assay: % ectopic beats was measured in anesthetized dog at 0.047 dose.; format: functional, Canis lupus familiaris, Heart; conditions: in the assay text read “unanesthetized” for “anesthetized”
# Procedure, shortened: as §3
# [27] = tested on: Mus musculus; assay: Protection against chloroform induced arrhythmias was measured in mice after sc administration at given dose.; format: functional; conditions: Mus musculus, sc; read-out: ED50
# Procedure, shortened: as §2
# [28] = Volume of distribution was measured at given dose of 43 umol/kg; format: ADME, organism-based; conditions: in vivo
# Procedure, shortened: (§8)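 In dogs given iv infusions, blood samples were alkaline-extracted (pH 10.3) into methylene chloride and derivatized with heptafluorobutyrylimidazole. Concentrations were measured by GC-FID against an internal standard using standard curves. Clearance was total dose ÷ blood-level AUC (zero to infinity), and volume of distribution was clearance ÷ elimination rate constant.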
# [29] = tested on: Canis familiaris; assay: Ventricular rate was measured in anesthetized dog at 0.016 dose; format: functional, Canis lupus familiaris, Heart; conditions: in the assay text read “unanesthetized dog” for “anesthetized dog”
# Procedure, shortened: as §1
# [30] = species on record: Canis familiaris; assay: as §6; format: organism-based, Canis lupus familiaris; conditions: dog, in vivo; remark: listed apart in the source
# Procedure, shortened: as §7
# [31] = species on record: Canis familiaris; assay: (§9) The dose at which toxicity was measured.; format: organism-based, Canis lupus familiaris; conditions: dog, in vivo
# Procedure, shortened: as §1
# [32] = tested on: Canis familiaris; assay: Blood level was measured in anesthetized dog at 0.016d ose.; format: functional, Canis lupus familiaris; conditions: in the assay text read “unanesthetized” for “anesthetized”
# Procedure, shortened: (§10)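 Blood was sampled from unanesthetized dogs with coronary-ligation arrhythmias during iv drug infusion. Each 1 mL sample was mixed with internal standard and pH 10.3 ammonium citrate/ammonia buffer and extracted into methylene chloride. The extract was dried at 50 °C and derivatized with heptafluorobutyrylimidazole. Analysis was by GC with flame-ionization detection (3% JXR column, 220 °C). Concentration came from the drug/internal standard peak-height ratio against standard curves.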
# [33] = species on record: Canis familiaris; assay: as §9; format: organism-based, Canis lupus familiaris; conditions: dog, in vivo; remark: listed apart in the source
# Procedure, shortened: as §1
# [34] = Maximal concentration in dogs after 34 umol/kg intravenous dose; conditions: dog, in vivo
# [35] = Volume of distribution was measured at given dose of 34 umol/kg; format: ADME, organism-based; conditions: in vivo
# Procedure, shortened: as §8
# [36] = species on record: Canis familiaris; assay: (§11) Maximum dose of the Compound; format: functional, Canis lupus familiaris
# Procedure, shortened: as §1
# [37] = tested on: Canis familiaris; assay: Ventricular rate was measured in anesthetized dog at 0.047 dose; format: functional, Canis lupus familiaris, Heart; conditions: in the assay text read “unanesthetized dog” for “anesthetized dog”
# Procedure, shortened: as §1
# [38] = tested on: Canis familiaris; assay: Blood level was measured in anesthetized 0.047 at given dose.; format: functional, Canis lupus familiaris; conditions: in the assay text read “unanesthetized” for “anesthetized”
# Procedure, shortened: as §10
# [39] = Total body clearance was measured at given dose.; format: ADME, organism-based; conditions: in vivo
# Procedure, shortened: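 Blood levels came from the iv-infused dogs, measured by GC-FID after methylene chloride extraction and heptafluorobutyryl derivatization with an internal standard. Total body clearance was total dose divided by the blood-level AUC (zero to infinity); volume of distribution was clearance divided by the elimination rate constant.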
# [40] = tested on: Canis familiaris; assay: MABP value was measured in anesthetized dog at 0.016 dose.; format: functional, Canis lupus familiaris; conditions: in the assay text read “unanesthetized dog” for “anesthetized dog”
# Procedure, shortened: as §3
# [41] = Volume of distribution was measured at given dose of 81 umol/kg; format: ADME, organism-based; conditions: in vivo
# Procedure, shortened: as §8
# [42] = tested on: Canis familiaris; assay: MABP value was measured in anesthetized dog at 0.047 dose.; format: functional, Canis lupus familiaris; conditions: in the assay text read “unanesthetized dog” for “anesthetized dog”
# Procedure, shortened: as §1
# [43] = species on record: Canis familiaris; assay: as §11; format: ADME, organism-based, Canis lupus familiaris; conditions: dog, in vivo
# Procedure, shortened: as §1
# [44] = tested on: Canis familiaris; assay: % ectopic beats was measured in anesthetized dog at 0.016 dose.; format: functional, Canis lupus familiaris, Heart; conditions: in the assay text read “unanesthetized” for “anesthetized”
# Procedure, shortened: as §3
structure (smiles),measurement,setting,value
CC(C)Oc1ccc2c(c1)C1(CCC2)CC(=O)N(CCCN(C)C)C1=O (stereo not given),Ectopic beats,[1],5%
same,Ventricular rate,[2],165 beats min-1
same,Protection,[3],50%
same,MABP,[4],75 mmHg
same,Loss of righting reflex,[5],10%
same,Cumulative dose,[6],0.066
same,MABP,[7],90 mmHg and 100 mmHg
same,Cumulative dose,[8],0.077 and 0.133
same,Blood level,[9],0.021 uM ml-1
same,Ataxia,[10],100%
same,Etopic beats,[11],2%
same,Nature,[12],convulsion
same,Blood level,[13],0.013 uM ml-1
same,Ventricular rate,[14],150 beats min-1
same,Ventricular rate,[15],138 beats min-1
same,Ventricular rate,[16],171 beats min-1
same,MABP,[17],110 mmHg
same,mortality,[18],0%
same,Convulsion,[19],0%
same,Ectopic beats,[20],15%
same,Ventricular rate,[21],120 beats min-1
same,MABP,[22],125 mmHg
CCN(CC)CCCCN1C(=O)CC2(CCCc3ccc(OC)cc32)C1=O (stereo not given),Blood level,[23],0.029 uM ml-1
same,Cmax,[24],29 µM
same,Cmax,[25],20 µM
same,Etopic beats,[26],0%
same,ED50,[27],130 µmol/kg
same,Protection,[3],80%
same,Vd,[28],2.47 L/kg
same,Loss of righting reflex,[5],0%
same,Ventricular rate,[29],147 beats min-1
same,Blood level,[30],18 µM
same,Cumulative dose,[31],0.081
same,Blood level,[32],0.011 uM ml-1
same,Cumulative dose,[33],0.02
same,Cmax,[34],12 µM
same,Ataxia,[10],0%
same,Vd,[35],2.64 L/kg
same,Dose,[36],81 µM/kg and 43 µM/kg
same,Ventricular rate,[37],165 beats min-1
same,Blood level,[38],0.02 uM ml-1
same,ClB,[39],8.22 mL/min/kg and 12.8 mL/min/kg
same,clearance,[39]; ClB,10.4 mL/min/kg
same,MABP,[40],95 mmHg
same,Vd,[41],3.41 L/kg
same,MABP,[42],100 mmHg
same,mortality,[18],0%
same,Convulsion,[19],0%
same,Dose,[43],34 µM/kg
same,Etopic beats,[44],1%
